Compound activity deposited in PubChem by The Scripps Research Institute Molecular Screening Center.
Sampled rows, rich in hits. Any-hit rate of the full collection: about 3.1%.
GPR7 antag: GPR7 receptor antagonists, primary screen, cell-based, fluorescence, single concentration; Neuropeptides B/W receptor type 1 (Homo sapiens), P48145; GPR7-expressing cells, fluorescence antagonist assay; inhibition, % at 4.4 µM; 1.1% of 290,000 active; in the data active = inhibition above about 16%, passing the limit was not always enough;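 note: cells stimulated with the agonist NPW; 0% = agonist with vehicle and 100% = vehicle without agonist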
OX1R antag-1: antagonists of human orexin 1 receptor (OX1R); inhibition, % at 6.6 µM; 1.8% of 330,000 active; Orexin/Hypocretin receptor type 1 (Homo sapiens), O43613; OX1R-expressing cells, FRET antagonist read-out; in the data active = inhibition mostly above about 38%, no sharp cut-off; inactive = mostly below about 40%;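 note: 0% = agonist challenge alone and 100% = reference antagonist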
Target sequence (O43613 whole entry, looked up): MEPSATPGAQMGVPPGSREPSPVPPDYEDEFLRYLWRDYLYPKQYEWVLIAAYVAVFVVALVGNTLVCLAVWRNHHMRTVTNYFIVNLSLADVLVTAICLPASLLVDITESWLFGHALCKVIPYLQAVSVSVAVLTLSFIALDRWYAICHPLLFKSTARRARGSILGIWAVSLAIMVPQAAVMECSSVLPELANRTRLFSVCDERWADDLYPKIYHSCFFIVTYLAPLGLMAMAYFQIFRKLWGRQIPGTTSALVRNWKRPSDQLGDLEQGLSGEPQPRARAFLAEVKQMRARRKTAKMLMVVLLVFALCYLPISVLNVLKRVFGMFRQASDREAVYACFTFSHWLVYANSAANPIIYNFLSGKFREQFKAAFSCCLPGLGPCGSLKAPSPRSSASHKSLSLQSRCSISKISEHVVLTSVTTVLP
OX1R antag-2: OX1R (HCRTR1) antagonists, primary screen, fluorescence, CHO/OX1R cells, Fluo-8 calcium, orexin A. AID 434989, 2010. Fluo-8 calcium fluorescence. Orexin/Hypocretin receptor type 1 (Homo sapiens), O43613. inhibition, % at 5 µM. 0.43% of 330,000 active;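 active = inhibition above its plate's threshold, mean inhibition of all tested compounds on the plate plus 3 SD, cut at about 37% in these data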;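 note: 0% = orexin A challenge wells and 100% = SB-334867-A antagonist wells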
CHO parental Ca: ATP-evoked calcium signal inhibitors, parental CHO, primary screen, counter-screen for OX1R antagonist project, cell-based, fluorescence, Fluo-8 calcium dye | parental CHO-K1, ATP-induced calcium, Fluo-8 fluorescence | inhibition, % at 5.6 µM | 0.63% of 330,000 active;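 active = inhibition above that plate's mean sample inhibition plus 3 SD, cut at about 26% in these data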;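 note: 0% = ATP-challenged DMSO wells and 100% = DMSO wells without ATP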
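Test system: untransfected parental CHO cell line. Compound: one dose, 5.6 µM nominal. Detection: intracellular calcium via Fluo-8 no-wash fluorescent dye. Measure: % inhibition. Benchmarks: ATP-challenged DMSO wells low, unchallenged DMSO wells high.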
GalR3 antag: GalR3 antagonists in HEK293 cells, primary screen, cell-based, fluorescence readout | 0.44% of 360,000 active | AID 651719, 2012 | HEK293 GalR3-CNG cAMP membrane potential fluorescence; galR3 body fused to GalR1 C-terminus | inhibition, % at 3 µM;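 active = inhibition above the screen-wide average plus 3 SD, cut at about 13% in these data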;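 note: forskolin and galanin both at EC90 stimulate the cells; cAMP rise reported by CNG channel membrane potential dye signal; 0% = forskolin plus galanin with DMSO and 100% = forskolin alone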
Active calls of the source: *; x = no result given.

SMILES	GPR7 antag	OX1R antag-1	OX1R antag-2	CHO parental Ca	GalR3 antag
COc1cccc([C@@H]2CC=C(C(=O)O)[C@H](c3cccc(Cl)c3)N2S(=O)(=O)c2ccc(C)cc2)c1	x	69*	9	-17	-4
Cc1nn(C(C)(C)C)c(OC(=O)c2ccc(Br)o2)c1Sc1ccccc1	4	38*	-19	-24	-7
COC(=O)c1cc2c(c3c4cc(C)ccc4n(S(=O)(=O)c4cccc(C)c4)c13)C(=O)N(Cc1ccccc1OC)C2	x	x	x	x	-4
COc1ccccc1CNC(=O)CSc1ccc(-c2cccs2)nn1	3	59*	-9	-20	-3
CCCc1cc(=O)[nH]c(SCC(=O)Nc2sccc2C#N)n1	x	x	x	x	-2
Cc1ccccc1OCCSc1nc2ccccc2n1CCC(=O)O	-7	74*	34	-11	-4
C/C(N)=C(/C#N)C(=O)CSc1nc2cc(Cl)ccc2s1	3	56*	-14	-8	-4
COc1ccc(C(=O)Nc2ccc(-c3ccc(C)o3)cc2)cc1S(=O)(=O)N1CCOCC1	-9	41	-2	11	94*
CCC(Oc1ccc2c(=O)c(-c3ccccc3OC)coc2c1)C(=O)OCc1ccccc1 (stereo not given)	-5	7	-7	57*	-2
CC(=O)Nc1ccc(N=c2cc([N+](=O)[O-])cc(Cl)n2O)cc1	5	66*	-5	-2	-12
COC(=O)[C@@]1(C)[C@H]2C(=O)N(Cc3ccccc3)C(=O)[C@H]2[C@H]2CN=C(SCc3ccc(C)cc3)N21	x	4	-23	-16	-5
COc1cc(/C=C2/SC(N)=NC2=O)ccc1Oc1ccc([N+](=O)[O-])cc1[N+](=O)[O-]	5	5	1	-8	-6
COCCN(Cc1ccc(C)cc1)C(=O)[C@@H](Cc1ccccc1)NC(=O)[C@H]1O[C@@H](n2ccc(=O)[nH]c2=O)[C@H](O)[C@@H]1O	x	x	x	x	-6
Cc1cccc(CN2CCN(C3CN(Cc4cn(Cc5ccc(C(F)(F)F)cc5)nn4)S(=O)(=O)C3)CC2)c1 (stereo not given)	x	x	x	x	-10
CCOC(=O)COn1c(=O)c(-c2ccc(OC)cc2)[n+]([O-])c2ccccc21	-2	46*	-22	-16	-9
COC(=O)[C@]12C[C@H](CC(=O)NCc3ccc(C)o3)C(=O)N(Cc3ccccc3)C1=C[C@H](C1CCCC1)O[C@@H]2C	x	x	x	x	-3
COC(=O)c1c(NC(=O)c2nc3ccccc3s2)sc2c1CCN(C(C)=O)C2	1	22	-16	-12	x
CCCC(CCC)=NNc1ccc(S(=O)(=O)Nc2ccccc2OC)cc1[N+](=O)[O-]	-6	7	-17	-11	0
CN(C)Cc1ccc(CNC(=O)COc2ccc3ccccc3c2)cc1	-2	5	-7	-16	-13
O=[N+]([O-])c1cc(Br)c2nsnc2c1N1CCOCC1	20	29*	-15	-9	-3
COCCn1c(N)c(N(Cc2ccccc2)C(=O)CSCC(=O)Nc2ccc(C)cc2)c(=O)[nH]c1=O	x	12	12	-11	1
C/C=C/C=C/C(=O)c1cc(C)c(OC(=O)CNC(=O)OC(C)(C)C)c(C)c1O	x	x	x	x	-4
N#Cc1c(-c2cccs2)cc(-c2cccnc2)nc1N	-1	46*	-13	-20	-1
Cc1nc2ccc(NC(=O)c3ccccc3)cc2s1	1	16	-29	-8	7
Cc1ccc(S(=O)(=O)Nc2ccc(SC(F)F)cc2)c(C)c1	-13	-12	2	43*	-9
SMILES	GPR7 antag	OX1R antag-1	OX1R antag-2	CHO parental Ca	GalR3 antag
COC(=O)C1=C(C)N(C)C(=NCC2CC2)NC1c1ccc(Cl)cc1 (stereo not given)	x	x	x	x	-5
COc1ccc(CC(=O)NCC(C)(C)N2CCOCC2)cc1	-2	33	-31	-19	-5
COC(=O)Cn1c(=O)c2c(nc3n2CC(C)CN3CCc2ccccc2)n(C)c1=O (stereo not given)	3	x	x	x	-7
O=C1C=C(NCc2ccc(Cl)cc2Cl)C2(CCCCC2)O1	21*	20	-21	-9	-7
CCc1cc2c(N3CCN(c4ccccc4)CC3)ncnc2s1	4	31	58*	60*	-4
CCOC(=O)c1ccc(NC(=S)NCCc2ccccc2)cc1	-8	32	39	60*	0
Cc1cc(C(C#N)c2cccc(Cl)c2)n2ncnc2n1 (stereo not given)	14	76*	0	-7	-3
Cc1ccc(C(=O)NCC(=O)N2CCCC(C(F)(F)F)C2)s1 (stereo not given)	x	21	-19	-4	-3
Cc1cc(S(=O)(=O)N2CCCOC2CNC(=O)C(=O)NCCc2ccco2)ccc1F (stereo not given)	-7	61*	11	-18	-3
COC(=O)CC1COc2ccccc2N1S(=O)(=O)c1ccc(Br)cc1 (stereo not given)	-17	3	-37	-18	-11
C=CCOn1c(=O)c(-c2ccc(OC)c(OC)c2)[n+]([O-])c2ccccc21	-11	61*	-33	-7	-5
CC(=O)c1cccc(NS(=O)(=O)c2ccc(-c3cnc(C4CC4)o3)cc2)c1	31	36	13	50*	4
COc1cc(OC)cc(C(=O)NCCN2C(=O)S/C(=C\c3cccs3)C2=O)c1	-14	35*	-7	7	-3
O=C1Nc2ccc(Br)cc2C12NNc1ccccc1O2 (stereo not given)	19	34	60*	78*	-6
COc1ccc(N(C(=O)c2ccco2)C(C(=O)NC2CCCC2)c2ccco2)cc1OC (stereo not given)	-4	5	-30	-21	-1
O=C1COc2ccc(S(=O)(=O)CCC(=O)N3CCN(c4cccc(C(F)(F)F)c4)CC3)cc2N1	-3	17	-2	38*	-2
COc1ccc(C(=O)Nc2ccc(Cl)cc2F)cc1S(=O)(=O)N1CCCC1	x	3	-25	-25	-2
Cc1ccc(C(=O)NC2CCCCN(C)C2=O)c(C)c1 (stereo not given)	x	x	x	x	-7
C=CCn1c(SC)nnc1-c1cccc([N+](=O)[O-])c1	-5	53*	-3	-7	-10
Brc1cccc(-c2n[nH]c(-c3ccccc3)n2)c1	8	71*	63*	97*	-4
O=c1c2cccc3c2c(nn1CN1CCOCC1)-c1ccccc1-3	-8	71*	0	-12	x
O=C(CSc1ncccn1)Nc1cccc(S(=O)(=O)N2CCOCC2)c1	x	4	-9	-9	-1
Cc1cccc(-n2c(SCC(=O)NCc3ccc4c(c3)OCO4)nc3ccccc3c2=O)c1	-6	40*	-11	-10	-5
COc1cc(OC)c2cc(C(=O)N/N=C/c3ccccc3O)[nH]c2c1	-7	62*	11	-9	-9
